Results published in BindingDB's records for doi:10.1016/j.ejmech.2019.111611 (The University of Queensland, 2019).
pKi: −log10 of the molar value.

The compounds below were run against T1, Fe(3+)-Zn(2+) purple acid phosphatase (Phaseolus vulgaris, UniProt P80366) (assay: Competitive inhibition of red kidney bean PAP using varying levels of pNPP as substrate measured at pH 6.2 by UV-vis spectrophotometric analysis).
T1 sequence (P80366 whole entry): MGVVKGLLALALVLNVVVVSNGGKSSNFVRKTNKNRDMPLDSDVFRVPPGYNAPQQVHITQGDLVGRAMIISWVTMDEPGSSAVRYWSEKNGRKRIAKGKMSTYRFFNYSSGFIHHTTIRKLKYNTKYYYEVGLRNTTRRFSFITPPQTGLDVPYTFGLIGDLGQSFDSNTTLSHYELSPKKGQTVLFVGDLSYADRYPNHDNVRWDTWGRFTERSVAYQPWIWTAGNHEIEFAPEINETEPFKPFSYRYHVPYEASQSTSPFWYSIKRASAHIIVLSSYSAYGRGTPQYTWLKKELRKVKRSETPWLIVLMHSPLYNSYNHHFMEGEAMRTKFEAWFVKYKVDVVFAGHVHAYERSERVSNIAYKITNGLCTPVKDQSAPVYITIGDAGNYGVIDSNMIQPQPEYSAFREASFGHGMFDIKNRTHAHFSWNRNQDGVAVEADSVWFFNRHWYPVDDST
Procedure, shortened: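 Red kidney bean PAP (rkbPAP), purified, at 8.4 nM. p-NPP 1–15 mM in 0.1 M MES pH 6.2 with 25% DMSO, 25 °C. p-Nitrophenol formation followed at 405 nm (Δε 1834.4 mol−1 L cm−1). Inhibitor concentration varied; competitive constant Kic from non-linear regression using a general inhibition equation.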

| Structure (SMILES) | pKi |
| --- | --- |
| CCCCCCCCCCCCOC(c1cccc2ccccc12)P(=O)(O)O (stereo unspecified) | 5.35 |
| CCCCCCCCCCCCCCCCCCCCCCOC(c1cccc2ccccc12)P(=O)(O)O (stereo unspecified) | 4.85 |
| CCCCCCCCCCCCCCCCCCCCOC(c1cccc2ccccc12)P(=O)(O)O (stereo unspecified) | 6.10 |

Now those with a higher pKi, led by results:

| pKi | Structure (SMILES) |
| --- | --- |
| 6.40 | CCCCCCCCCCCCCCCCOC(c1cccc2ccccc12)P(=O)(O)O (stereo unspecified) |
| 6.30 | CCCCCCCCCCCCCCCCCCOC(c1cccc2ccccc12)P(=O)(O)O (stereo unspecified) |
| 6.70 | CCCCCCCCCCCCCCOC(c1cccc2ccccc12)P(=O)(O)O (stereo unspecified) |
